Laboratory results reported in ChEMBL document CHEMBL1130152, “7-spirobenzocyclohexyl derivatives of naltrexone, oxymorphone, and hydromorphone as selective opioid receptor ligands” (J Med Chem, 1997).

Key:
Cavia porcellus [1] = organism: Cavia porcellus; experiment: Agonist activity expressed as percent inhibition of contraction of electrically stimulated guinea pig ileal longitudinal muscle at a concentration of 1 uM; format: functional, Muscle tissue
Outline: (§1)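 Electrically stimulated GPI longitudinal muscle or MVD preparations. Ligands that were not full agonists were tested at 1 µM. Inhibition of contraction was expressed as a percentage of the maximal response. Three or more replicate determinations were run per compound.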

Mus musculus [2] = organism: Mus musculus; experiment: Agonist activity expressed as percent inhibition of contraction of electrically stimulated mouse vas deferens at a concentration of 1 uM; format: functional; outline: as §1
[3] = molecular target: Kappa-type opioid receptor (Mus musculus, UniProt P33534); experiment: Inhibition of [3H]U-69593 binding to Opioid receptor kappa 1 from mouse brain membranes.
Sequence of Kappa-type opioid receptor (P33534 whole entry): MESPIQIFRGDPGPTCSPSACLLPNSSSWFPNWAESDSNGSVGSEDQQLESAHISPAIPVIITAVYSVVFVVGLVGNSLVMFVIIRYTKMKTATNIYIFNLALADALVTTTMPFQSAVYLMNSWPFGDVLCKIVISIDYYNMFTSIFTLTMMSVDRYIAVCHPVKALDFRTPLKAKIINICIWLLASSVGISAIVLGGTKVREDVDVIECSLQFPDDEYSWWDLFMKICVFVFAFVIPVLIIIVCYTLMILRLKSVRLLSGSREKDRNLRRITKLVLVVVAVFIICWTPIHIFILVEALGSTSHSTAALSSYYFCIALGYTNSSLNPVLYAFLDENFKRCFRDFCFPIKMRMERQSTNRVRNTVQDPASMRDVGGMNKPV
Outline: (§2)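 Competition binding of test ligands against tritiated radioligands on mouse brain membranes; the μ site used [3H]DAMGO. IC50 was converted to Ki by the Cheng-Prusoff equation using radioligand concentration and KD. Values are arithmetic means of at least 3 determinations, ±SEM.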

[4] = molecular target: Delta-type opioid receptor (Mus musculus, UniProt P32300); experiment: Inhibition of [3H]-NTI binding to Opioid receptor delta 1 from mouse brain membranes.; outline: as §2
Sequence of Delta-type opioid receptor (P32300 whole entry): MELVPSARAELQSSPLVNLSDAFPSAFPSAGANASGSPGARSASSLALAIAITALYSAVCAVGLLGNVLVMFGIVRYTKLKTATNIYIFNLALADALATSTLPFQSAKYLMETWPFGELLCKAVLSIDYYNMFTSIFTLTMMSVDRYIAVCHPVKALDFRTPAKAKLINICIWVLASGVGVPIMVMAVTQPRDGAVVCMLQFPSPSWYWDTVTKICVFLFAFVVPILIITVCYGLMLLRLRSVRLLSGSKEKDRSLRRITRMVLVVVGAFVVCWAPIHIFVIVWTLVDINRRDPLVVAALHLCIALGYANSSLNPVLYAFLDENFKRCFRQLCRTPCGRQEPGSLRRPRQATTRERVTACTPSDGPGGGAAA

Mu-type opioid receptor = Mu-type opioid receptor (Mus musculus, UniProt P42866); experiment: Inhibition of [3H]DAMGO binding to Opioid receptor mu 1 from mouse brain membranes.; outline: as §2
Sequence of Mu-type opioid receptor (P42866 whole entry): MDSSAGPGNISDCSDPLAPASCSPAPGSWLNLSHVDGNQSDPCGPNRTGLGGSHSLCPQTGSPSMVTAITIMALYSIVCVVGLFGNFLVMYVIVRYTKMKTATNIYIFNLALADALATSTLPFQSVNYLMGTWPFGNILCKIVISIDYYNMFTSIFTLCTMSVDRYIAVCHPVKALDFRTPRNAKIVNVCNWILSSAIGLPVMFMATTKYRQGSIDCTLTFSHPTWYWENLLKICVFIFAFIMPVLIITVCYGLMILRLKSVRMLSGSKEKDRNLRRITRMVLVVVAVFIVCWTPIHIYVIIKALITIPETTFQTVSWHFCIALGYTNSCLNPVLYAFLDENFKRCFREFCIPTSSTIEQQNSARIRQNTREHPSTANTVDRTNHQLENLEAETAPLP

Cavia porcellus [5] = organism: Cavia porcellus; experiment: Agonist activity expressed as inhibitory concentration against contraction of electrically stimulated guinea pig ileum; format: functional
Outline: (§3)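 Electrically stimulated smooth muscle: longitudinal muscle of guinea pig ileum (GPI) and mouse vas deferens (MVD). Inhibition of contraction was measured for ligands acting as full agonists, and potency was given as IC50 (nM). Three or more replicate determinations were run per compound.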

Mus musculus [6] = organism: Mus musculus; experiment: Agonist activity expressed as inhibitory concentration against contraction of electrically stimulated mouse vas deferens; format: functional; outline: as §3

SMILES	Max response (Cavia porcellus [1])	Max response (Mus musculus [2])	Ki [3]	Ki [4]	Ki (Mu-type opioid receptor)	IC50 (Cavia porcellus [5])	IC50 (Mus musculus [6])
O=C1[C@@H]2Oc3c(O)ccc4c3C23CCN(CC2CC2)C(C4)[C@]3(O)C[C@]12CCc1ccccc1C2 (stereo not given in full)	2%	4%	> 1000 nM	0.0019 nM	0.38 nM		
CN1CCC23c4c5ccc(O)c4O[C@H]2C(=O)[C@@]2(CCc4ccccc4C2)C[C@H]3C1C5 (stereo not given in full)		42%	88 nM	8.3 nM	2.8 nM	130 nM	
CN1CCC23c4c5ccc(O)c4O[C@H]2C(=O)[C@@]2(CCc4ccccc4C2)C[C@@]3(O)C1C5 (stereo not given in full)			> 1000 nM	4.6 nM	18 nM	183 nM	24 nM
O=C1[C@@H]2Oc3c(O)ccc4c3C23CCN(CC2CC2)C(C4)[C@]3(O)C[C@@]12CCc1ccccc1C2 (stereo not given in full)	16%	3%	147 nM	0.0041 nM	0.72 nM		
CN1CCC23c4c5ccc(O)c4O[C@H]2C(=O)[C@]2(CCc4ccccc4C2)C[C@H]3C1C5 (stereo not given in full)		17%	> 1000 nM	182 nM	119 nM	107 nM	
CN1CCC23c4c5ccc(O)c4O[C@H]2C(=O)[C@]2(CCc4ccccc4C2)C[C@@]3(O)C1C5 (stereo not given in full)			> 3000 nM	9.3 nM	28 nM	629 nM	28 nM
O=C1[C@@H]2Oc3c(O)ccc4c3[C@@]23CCN(CC2CC2)[C@H](C4)[C@]3(O)CC12Cc1ccccc1C2	16%	8%	> 3000 nM	0.25 nM	1.5 nM		
CN1CC[C@]23c4c5ccc(O)c4O[C@H]2C(=O)C2(Cc4ccccc4C2)C[C@@]3(O)[C@H]1C5 [SPIROINDANYLOXYMORPHONE]	55%		> 3000 nM	2.8 nM	14 nM		22 nM
